Each structure is given as a SMILES string. Calls of active or inactive are those of the source. The rule behind the calls is not given here.

Test [1] is filed under the species Rattus norvegicus. Kind of test: (§1) Neuroprotective activity in Sprague-Dawley rat DA neuron death PD model assessed as survival of Th immunopositive cells at 50 uM after 10 days by immunofluorescence assay. The format is functional. The essentials: (§2)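 Midbrain cultures in which DA neurons die spontaneously and selectively through a mechanism involving immature astrocytes and calcium dyshomeostasis. Compounds were present for 10 days in vitro, screened at 50 µM (100 µM for one analog) and retested at 10 µM. dbcAMP 1 mM served as reference. Surviving TH+ neurons were counted and expressed as % of corresponding untreated control cultures.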

The species named for test [2] is Rattus norvegicus. Kind of test: (§3) Neuroprotective activity in Sprague-Dawley rat DA neuron death PD model assessed as survival of Th immunopositive cells at 10 uM after 10 days by immunofluorescence assay relative to control. The format is functional. In a few lines: as §2
Test [3] deals with Astrocyte. Kind of test: Neuroprotective activity in Sprague-Dawley rat astrocytes assessed as effect on vimentin positive cell density and morphology at 50 uM by fluorescence microscopic method. The format is functional, cell-based. In a few lines: (§4)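 Midbrain cultures labelled for vimentin, a glial marker. Density and morphology of glial cells scored semi-quantitatively by fluorescence microscopy. Compounds tested at 10 and 50 µM, one at 100 µM; dbcAMP as reference.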

In test [4] the test system is Astrocyte. Description: Neuroprotective activity in Sprague-Dawley rat astrocytes assessed as effect on vimentin positive cell density and morphology at 10 uM by fluorescence microscopic method. Format: functional, cell-based. The essentials: as §4
Test [5] has as its system Astrocyte. Description: Neuroprotective activity in Sprague-Dawley rat astrocytes assessed as [methyl-3H]thymidine incorporation at 10 to 50 uM after 8 days by liquid scintillation counting assay relative to control. Format: functional. In a few lines: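 Glial proliferation in midbrain cultures measured as [methyl-3H]-thymidine incorporation at 8 DIV, with test compound 10-50 µM. DbcAMP 1 mM as positive control. Expressed as % of control.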
In general terms: Incorporation of labelled thymidine or its analogues reports DNA synthesis.

A short description of test [6]: as §3. The format is functional. The note with it: 240 h, read-out: Survival. In a few lines: as §2
For test [7], the system named is Astrocyte. Kind of test: Neuroprotective activity in Sprague-Dawley rat astrocytes assessed as effect on vimentin positive cell density and morphology at 100 uM by fluorescence microscopic method. Format: functional, cell-based. The essentials: as §4
Test [8] is described as follows: Neuroprotective activity in Sprague-Dawley rat DA neuron death PD model assessed as survival of Th immunopositive cells at 100 uM after 10 days by immunofluorescence assay relative to control. Format: functional. To be noted: 240 h, read-out: Survival. The essentials: as §2
Test [9] is filed under the species Rattus norvegicus. Description: Antioxidant activity in Sprague-Dawley rat DA neuron assessed as reduction in ferrous iron-mediated neuron death at 5 uM. Format: functional. In a few lines:
(§5)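 Midbrain cultures with DA cell death driven by a Fenton-type reaction, ferrous iron reacting with molecular oxygen in the medium (chronic oxidative stress). Test compound 1-10 µM; desferrioxamine 10 µM as positive control. Readout is DA neuron (TH+) survival. P < 0.05 vs control cultures.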

The nature of test [10]: Neuroprotective activity in Sprague-Dawley rat DA neuron death PD model assessed as survival of Th immunopositive cells at 1 mM after 10 days by immunofluorescence assay relative to control. The format is functional. The note with it: 240 h, read-out: Survival. The essentials:
as §2

Test [11] is filed under the species Rattus norvegicus. Kind of test: Neuroprotective activity in Sprague-Dawley rat DA neuron death PD model assessed as increase in [2,5,6-3H]DA uptake at 1 mM after 10 days by liquid scintillation counting spectrometric analysis. Format: functional. In a few lines: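 Midbrain cultures in which DA neurons die spontaneously and selectively. Treated with test compound (10-50 µM) or dbcAMP (1 mM, reference) up to 10 DIV. Tritium-labeled DA uptake quantified as a marker of DA cell function and differentiation. Uptake rate per TH+ neuron also derived. *P < 0.05 vs control.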

The subject of test [12] is Astrocyte. Description: Neuroprotective activity in Sprague-Dawley rat astrocytes assessed as effect on vimentin positive cell density and morphology at 1 mM by fluorescence microscopic method. Format: functional, cell-based. The essentials:
as §4

A short description of test [13]: as §1. The format is functional. The note with it: 240 h, read-out: Survival. In a few lines: as §2
For test [14], the species on record is Rattus norvegicus. Description: Antioxidant activity in Sprague-Dawley rat DA neuron assessed as reduction in ferrous iron-mediated neuron death at 10 uM. The format is functional. In a few lines:
as §5

As to `C#CCNc1ccc2nc(C)c(-c3ccccc3)nc2c1`, the result in test [1] was Active.
For `Nc1ccc2ncc(-c3cccc(O)c3)nc2c1`, the result in [2] was inactive. In test [1], the outcome was Active.
As for `C#Cc1cnc2ccc(N)cc2n1`, in [1], the outcome was inactive.
Turning to `C#CCNc1ccc2ncc(-c3ccc(F)cc3)nc2c1`, the result in [3] and in test [1] was Active. Further, the outcome in test [4] was inactive.
With `Cc1nc2ccc(N)cc2nc1-c1ccc2ccccc2c1`, the outcome in test [1] was inactive.
For `C#CCNc1ccc2nc(C)c(-c3ccc(C)cc3)nc2c1`, the result in test [1] and in test [5] was inactive.
Take `Cc1nc2ccc(N)cc2nc1-c1ccc(Cl)c(Cl)c1`: the outcome in test [1] was Active.
Take `Cc1ccc(-c2nc3cc(N)ccc3nc2C)cc1`: the result in test [1] was inactive.
Turning to `Nc1ccc2ncc(-c3ccc4ccccc4c3)nc2c1`, the result in [1] was Active.
As for `COc1ccc(-c2nc3cc(N)ccc3nc2-c2ccccc2)cc1`, the outcome in test [1] was inactive.
`C#CCNc1ccc2ncc(-c3ccccc3)nc2c1`: the viability at 10 µM in test [6] stood at 212%. Further, the outcome in [3] and in test [1] was Active. The outcome in [4] was inactive.
For `C#CCNc1ccc2nc(C)c(-c3ccc(OC)cc3)nc2c1`, in test [5], the result was inactive.
As to `C#CC(C)(C)Nc1ccc2nc(C)c(-c3ccccc3)nc2c1`, the result in test [1] and in test [5] was inactive.
Regarding `Nc1ccc2ncc(-c3cccc4ccccc34)nc2c1`, the outcome in test [1] was Active.
On to `COc1ccc(-c2nc3cc(N)ccc3nc2C)cc1`, for which the outcome in test [1] was inactive.
Still for that read-out and setting: for `Cc1nc2cc(Br)c(N)c(Cl)c2nc1-c1ccccc1` the value was “inactive”; for `Nc1ccc2ncc(-c3cccnc3)nc2c1`, “Active”.
Take `Nc1ccc2ncc(Cl)nc2c1`: in [1], the outcome was Active.
Consider `Cc1nc2ccc(N)c(Br)c2nc1-c1ccccc1`, for which the result in [2] was inactive. In addition, the result in test [1] was Active.
Regarding `Cc1nc2ccc(N)cc2nc1-c1ccc(F)cc1`, the result in [1] was Active.
For `Cc1nc2ccc(N)cc2nc1-c1ccccc1`, the outcome in test [7] and in test [9] was Active. The viability at 100 µM in test [8] came to 199%. In addition, the outcome in test [4] was inactive.
Regarding `CCCC(=O)Nc1ncnc2c1ncn2[C@@H]1O[C@@H]2COP(=O)(O)O[C@H]2[C@H]1OC(=O)CCC` [BUCLADESINE], the viability at 1000 µM in test [10] is 225%. In addition, the result in test [11] and in test [12] was Active.
For the compound `Nc1ccc2nc(-c3ccccc3)cnc2c1`, the viability at 10 µM in test [6] was 134%. In addition, the result in test [3] and in test [4] was inactive. Further, the viability at 50 µM in test [13] came to 187%.
For `COc1ccc(C#Cc2cnc3ccc(N)cc3n2)cc1`, the result in [1] was inactive.
`C#CCNc1ccc2nc(C)c(-c3ccccc3)nc2c1Br`: the result in test [1] was Active.
Regarding `Cc1nc2ccc(N)cc2nc1-c1ccc(-c2ccccc2)cc1`, the result in [1] was inactive.
Consider `C#CCNc1ccc2nc(C)c(-c3ccc(Cl)c(Cl)c3)nc2c1`, for which the result in [1] and in test [5] was inactive.
Consider `COc1ccc(-c2nc3cc(N)ccc3nc2C)cc1OC`, for which the outcome in [1] was inactive.
In the case of `CC(=O)N(O)CCCCCNC(=O)CCC(=O)N(O)CCCCCNC(=O)CCC(=O)N(O)CCCCCN`, the outcome in test [14] was Active.
As for `C#CCNc1ccc2nc(C)c(-c3ccc(Cl)cc3)nc2c1`, the result in test [1] and in test [5] was inactive.
With `Cc1nc2ccc(N)cc2nc1C`, the outcome in test [1] was inactive.
On to `COc1cc(-c2cnc3ccc(N)cc3n2)cc(OC)c1OC`, for which the outcome in test [2] was inactive. The outcome in [1] was Active.
Consider `C#CCNc1ccc2nc(C)c(-c3ccc4ccccc4c3)nc2c1`, for which the outcome in test [1] and in test [5] was inactive.
For `Cc1nc2ccc(N)c(Cl)c2nc1-c1ccccc1`, the result in [1] was Active.
Take `Cc1nc2ccc(N)cc2nc1-c1ccc(Cl)cc1`: in test [1], the result was inactive.
As for `Nc1ccc2ncc(-c3ccc(F)cc3)nc2c1`, the viability at 10 µM in test [6] worked out at 144%. Further, the outcome in [3] and in test [4] was inactive. Moreover, in test [1], the outcome was Active.
As for `C#CCNc1ccc2nc(C)c(-c3cc(OC)c(OC)c(OC)c3)nc2c1`, the result in [5] was inactive.
On to `C#CCNc1ccc2nc(C)c(-c3ccc(F)cc3)nc2c1`, for which the outcome in [1] was Active.
On the same count and under the same terms, for `Nc1ccc2ncc(-c3cnc4ccccc4c3)nc2c1` the value was “Active”.

These data come from ChEMBL document CHEMBL4431316, “New 6-Aminoquinoxaline Derivatives with Neuroprotective Effect on Dopaminergic Neurons in Cellular and Animal Parkinson Disease Models” (J Med Chem, 2016).
